Numbering of substitutions follows the chain as printed.
Key:
[1] = target: T1, Renin (Homo sapiens, UniProt P00797); experiment: Inhibition of human purified renin
T1 sequence (P00797 whole entry): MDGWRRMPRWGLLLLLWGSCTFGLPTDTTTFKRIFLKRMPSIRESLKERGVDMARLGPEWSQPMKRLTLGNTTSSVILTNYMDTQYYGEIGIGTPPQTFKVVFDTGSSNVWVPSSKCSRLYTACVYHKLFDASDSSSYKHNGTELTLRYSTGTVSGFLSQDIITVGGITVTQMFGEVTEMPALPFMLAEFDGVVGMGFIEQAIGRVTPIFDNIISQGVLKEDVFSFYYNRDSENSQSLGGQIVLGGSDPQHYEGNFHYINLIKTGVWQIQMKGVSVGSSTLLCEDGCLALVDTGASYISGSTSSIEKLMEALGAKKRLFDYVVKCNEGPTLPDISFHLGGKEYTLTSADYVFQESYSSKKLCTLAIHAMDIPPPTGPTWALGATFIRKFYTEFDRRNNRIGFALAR

[2] = target: T2, Renin (Macaca fascicularis, UniProt Q6DLS0); experiment: Inhibition of renin in cynomolgus monkey plasma
T2 sequence (Q6DLS0 whole entry): T1 sequence (P00797 whole entry) with T68A, I214L, S235A

[3] = Metabolic stability in cynomolgus monkey liver microsomes assessed as compound remaining at 1 uM incubated with NADPH generating system measured after 30 mins; format: ADME, Macaca fascicularis, Microsome; details: read-out: Stability
Outline: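 Monkey liver microsome stability, high-throughput in-house format: compound incubated at […] with an NADPH-generating system and 0.5 mg/mL microsomal protein at 37 °C.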

[4] = Cmax in cynomolgus monkey at 10 mg/kg, po; format: ADME, organism-based, Macaca fascicularis; parameters: dose 10 mg/kg, route oral; details: in vivo
[5] = Half life in cynomolgus monkey at 1 mg/kg, iv; format: ADME, organism-based, Macaca fascicularis; parameters: dose 1 mg/kg, route intravenous; details: in vivo
[6] = Clearance in cynomolgus monkey at 1 mg/kg, iv; format: ADME, organism-based, Macaca fascicularis; parameters: dose 1 mg/kg, route intravenous; details: in vivo
[7] = Volume of distribution at steady state in cynomolgus monkey at 1 mg/kg, iv; format: ADME, organism-based, Macaca fascicularis; parameters: dose 1 mg/kg, route intravenous; details: in vivo, read-out: Vdss
[8] = AUC (0 to 24 hrs) in cynomolgus monkey at 10 mg/kg, po; details: plasma
[9] = Oral bioavailability in cynomolgus monkey at 10 mg/kg; format: ADME, organism-based, Macaca fascicularis; details: in vivo

IC50 [1] [nM]	IC50 [2] [nM]	SMILES	other results
1.7	9.8	COCCOc1ccccc1N1CC(C)(C)N(C[C@H](N)[C@@H](O)C[C@H](C(=O)NCC(C)(C)C(N)=O)C(C)C)CC1=O	
400	3000	COCCCOc1cccc(N2CCN(CC(N)C(O)CC(C(=O)NCC(C)(C)C(N)=O)C(C)C)CC2=O)c1 (racemic)	
	2800	COCCCOc1ccccc1N1CCN(CC(N)C(O)CC(C(=O)NCC(C)(C)C(N)=O)C(C)C)CC1=O (racemic)	
1.9	19	COc1ccccc1N1CC(C)(C)N(C[C@H](N)[C@@H](O)C[C@H](C(=O)NCC(C)(C)C(N)=O)C(C)C)CC1=O	
170	875	COCCCOc1ccccc1N1CCN(CC(N)C(O)CC(C(=O)NCC(C)(C)C(N)=O)C(C)C)C(C)(C)C1=O (racemic)	
1.4	6.4	COCOc1ccccc1N1CC(C)(C)N(C[C@H](N)[C@@H](O)C[C@H](C(=O)NCC(C)(C)C(N)=O)C(C)C)CC1=O	
1.2	5.3	COCCCOc1ccccc1N1CC(C)(C)N(C[C@H](N)[C@@H](O)C[C@H](C(=O)NCC(C)(C)C(N)=O)C(C)C)CC1=O	
370	12500	COCCCOc1ccccc1C1CCN(CC(N)C(O)CC(C(=O)NCC(C)(C)C(N)=O)C(C)C)CC1 (racemic)	
1.7	24	Cc1ccccc1N1CC(C)(C)N(C[C@H](N)[C@@H](O)C[C@H](C(=O)NCC(C)(C)C(N)=O)C(C)C)CC1=O	
3.3	10	COCCCOc1ccccc1N1CC(C)(C)N(CC(N)C(O)CC(C(=O)NCC(C)(C)C(N)=O)C(C)C)CC1=O (racemic)	

Continued, compound first:

SMILES	IC50 [1] [nM]	IC50 [2] [nM]	other results
CCCCNC(=O)[C@@H](C[C@H](O)[C@@H](N)CN1CC(=O)N(c2ccccc2Cl)CC1(C)C)C(C)C	1	9	remaining at 0.5 h, 1 µM [3]: 39.2%
CC(C)[C@H](C[C@H](O)[C@@H](N)CN1CC(=O)N(c2cc(F)ccc2Cl)CC1(C)C)C(=O)NC1CCCCC1	1.9	5	remaining at 0.5 h, 1 µM [3]: 38%
CCCCNC(=O)[C@@H](C[C@H](O)[C@@H](N)CN1CC(=O)N(c2cc(F)ccc2Cl)CC1(C)C)C(C)C.O=C(O)/C=C/C(=O)O	2	25	Cmax [4]: 576 ng/mL; half-life [5]: 10.8 h; clearance [6]: 14.7 mL/min/kg; Vd [7]: 16.3 L/kg; AUC(0-t) at 24 h [8]: 2110 ng·h/mL; remaining at 0.5 h, 1 µM [3]: 52.2%; bioavailability [9]: 18.5%
CC(C)[C@H](C[C@H](O)[C@@H](N)CN1CC(=O)N(c2cccc(Cl)c2)CC1(C)C)C(=O)NCC(C)(C)C(N)=O	2.1	25	
CC(C)[C@H](C[C@H](O)[C@@H](N)CN1CC(=O)N(c2ccccc2Cl)CC1(C)C)C(=O)NC1CCCCC1	1	11	remaining at 0.5 h, 1 µM [3]: 17.5%
CC(C)[C@H](C[C@H](O)[C@@H](N)CN1CC(=O)N(c2cc(Cl)ccc2Cl)CC1(C)C)C(=O)NCC(C)(C)C(N)=O	2.1	28	
COc1cccc(N2CC(C)(C)N(C[C@H](N)[C@@H](O)C[C@H](C(=O)NCC(C)(C)C(N)=O)C(C)C)CC2=O)c1	4.2	58	
COc1ccc(Cl)c(N2CC(C)(C)N(C[C@H](N)[C@@H](O)C[C@H](C(=O)NCC(C)(C)C(N)=O)C(C)C)CC2=O)c1	2.4	33	
CC(C)[C@H](C[C@H](O)[C@@H](N)CN1CC(=O)N(c2c(F)cccc2F)CC1(C)C)C(=O)NCC(C)(C)C(N)=O	2.4	12	
CC(C)[C@H](C[C@H](O)[C@@H](N)CN1CC(=O)N(c2cc(F)ccc2F)CC1(C)C)C(=O)NCC(C)(C)C(N)=O	2	30	
CC(C)[C@H](C[C@H](O)[C@@H](N)CN1CC(=O)N(c2ccccc2)CC1(C)C)C(=O)NCC(C)(C)C(N)=O	3.1	49	
CC(C)[C@H](C[C@H](O)[C@@H](N)CN1CC(=O)N(c2ccccc2F)CC1(C)C)C(=O)NCC(C)(C)C(N)=O	2.2	30	
CC(C)[C@H](C[C@H](O)[C@@H](N)CN1CC(=O)N(c2cc(F)cc(F)c2)CC1(C)C)C(=O)NCC(C)(C)C(N)=O	5.5	90	
CC(C)[C@H](C[C@H](O)[C@@H](N)CN1CC(=O)N(c2ccccc2Cl)CC1(C)C)C(=O)NCC(C)(C)C(N)=O		7	
CC(C)[C@H](C[C@H](O)[C@@H](N)CN1CC(=O)N(c2cccc(F)c2)CC1(C)C)C(=O)NCC(C)(C)C(N)=O	3	23	
CC(C)[C@H](C[C@H](O)[C@@H](N)CN1CC(=O)N(c2cc(F)ccc2Cl)CC1(C)C)C(=O)NCC(C)(C)C(N)=O	2.1	7	
CC[C@H](C)CNC(=O)[C@@H](C[C@H](O)[C@@H](N)CN1CC(=O)N(c2cc(F)ccc2Cl)CC1(C)C)C(C)C	1.4	8	remaining at 0.5 h, 1 µM [3]: 1.9%
CC[C@H](C)CNC(=O)[C@@H](C[C@H](O)[C@@H](N)CN1CC(=O)N(c2ccccc2Cl)CC1(C)C)C(C)C	1	2	remaining at 0.5 h, 1 µM [3]: 8.4%
CC(C)[C@H](C[C@H](O)[C@@H](N)CN1CC(=O)N(c2cccc(F)c2F)CC1(C)C)C(=O)NCC(C)(C)C(N)=O	2	11	
